Legend:
Rattus norvegicus [1] = assay: Compound was evaluated for the inhibition of quipazine-induced head twitches after 24 hr (administered subcutaneously); format: functional; conditions: sc
Rattus norvegicus [2] = assay: Compound was evaluated for the inhibition of quipazine-induced head twitches after 2 h (administered subcutaneously); format: functional; conditions: sc
[3] = biological target: Serotonin 2 (5-HT2) receptor (Rattus norvegicus, UniProt P30994+P08909+P14842); assay: Displacement of [3H]ketanserin from 5-hydroxytryptamine 2 receptor from rat cortical membranes.; format: cell membranes, Membrane
Summary of the method: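 [3H]ketanserin displacement from rat cortical membranes (5-HT2). Five concentrations across three decades in triplicate, two full curves; IC50 estimated on a log-concentration scale, given as logarithmic mean of at least two determinations.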

[4] = biological target: T1, Adrenergic receptor alpha-1 (Rattus norvegicus, UniProt P15823+P23944+P43140); assay: Displacement of [3H]prazosin from Alpha-1 adrenergic receptor of whole rat brain membranes; format: cell membranes, Membrane
T1 sequence (P15823 whole entry): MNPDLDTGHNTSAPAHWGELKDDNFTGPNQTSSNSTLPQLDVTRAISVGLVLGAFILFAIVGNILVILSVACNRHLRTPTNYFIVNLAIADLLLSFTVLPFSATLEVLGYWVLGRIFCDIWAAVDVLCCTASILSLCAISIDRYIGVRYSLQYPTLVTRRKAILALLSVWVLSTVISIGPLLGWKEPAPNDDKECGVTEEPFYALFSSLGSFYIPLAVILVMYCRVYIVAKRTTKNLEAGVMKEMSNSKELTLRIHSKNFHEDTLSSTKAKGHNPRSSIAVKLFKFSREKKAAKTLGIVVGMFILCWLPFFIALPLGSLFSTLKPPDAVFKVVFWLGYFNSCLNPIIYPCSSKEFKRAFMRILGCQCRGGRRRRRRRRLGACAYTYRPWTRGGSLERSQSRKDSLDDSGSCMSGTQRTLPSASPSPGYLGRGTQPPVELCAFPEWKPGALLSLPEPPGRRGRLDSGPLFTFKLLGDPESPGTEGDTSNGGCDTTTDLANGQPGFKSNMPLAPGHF
T1 sequence (P23944 whole entry): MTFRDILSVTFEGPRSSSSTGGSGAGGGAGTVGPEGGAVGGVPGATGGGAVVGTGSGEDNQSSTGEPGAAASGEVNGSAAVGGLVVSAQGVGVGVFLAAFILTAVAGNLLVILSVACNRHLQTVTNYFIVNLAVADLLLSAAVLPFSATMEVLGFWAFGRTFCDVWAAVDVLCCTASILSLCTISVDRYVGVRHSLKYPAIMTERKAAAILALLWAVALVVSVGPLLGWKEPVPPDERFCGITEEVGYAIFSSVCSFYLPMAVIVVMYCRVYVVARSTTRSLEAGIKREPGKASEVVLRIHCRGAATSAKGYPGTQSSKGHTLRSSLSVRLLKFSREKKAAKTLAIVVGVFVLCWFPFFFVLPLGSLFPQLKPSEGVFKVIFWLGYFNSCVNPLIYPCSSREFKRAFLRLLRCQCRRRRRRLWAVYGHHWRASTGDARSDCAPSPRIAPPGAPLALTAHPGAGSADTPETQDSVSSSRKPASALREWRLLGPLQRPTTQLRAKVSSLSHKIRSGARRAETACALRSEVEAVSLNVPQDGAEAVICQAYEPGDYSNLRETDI
T1 sequence (P43140 whole entry): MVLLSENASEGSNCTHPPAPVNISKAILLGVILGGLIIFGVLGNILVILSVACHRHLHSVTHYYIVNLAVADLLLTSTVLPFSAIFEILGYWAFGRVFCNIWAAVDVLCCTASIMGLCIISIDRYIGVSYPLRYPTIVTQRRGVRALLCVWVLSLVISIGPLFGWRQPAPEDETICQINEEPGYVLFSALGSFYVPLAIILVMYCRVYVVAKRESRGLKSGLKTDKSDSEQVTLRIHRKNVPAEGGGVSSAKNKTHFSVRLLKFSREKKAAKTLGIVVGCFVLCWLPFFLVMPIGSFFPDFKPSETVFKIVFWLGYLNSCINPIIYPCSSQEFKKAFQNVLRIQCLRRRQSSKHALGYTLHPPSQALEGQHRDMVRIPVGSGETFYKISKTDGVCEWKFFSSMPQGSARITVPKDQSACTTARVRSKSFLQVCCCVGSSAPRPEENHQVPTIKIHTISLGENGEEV
Summary of the method: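 α1 adrenoceptor binding measured as displacement of [3H]prazosin from whole rat brain membranes. Five test-drug concentrations spanning three decades in triplicate, two full curves; IC50 from log concentration-effect curves, logarithmic mean of at least two determinations.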

D(2) dopamine receptor = D(2) dopamine receptor (Rattus norvegicus, UniProt P61169); assay: Displacement of [3H]-spiperone from Dopamine receptor D2 from rat striatal membranes; format: cell membranes, Membrane
Sequence of D(2) dopamine receptor (P61169 whole entry): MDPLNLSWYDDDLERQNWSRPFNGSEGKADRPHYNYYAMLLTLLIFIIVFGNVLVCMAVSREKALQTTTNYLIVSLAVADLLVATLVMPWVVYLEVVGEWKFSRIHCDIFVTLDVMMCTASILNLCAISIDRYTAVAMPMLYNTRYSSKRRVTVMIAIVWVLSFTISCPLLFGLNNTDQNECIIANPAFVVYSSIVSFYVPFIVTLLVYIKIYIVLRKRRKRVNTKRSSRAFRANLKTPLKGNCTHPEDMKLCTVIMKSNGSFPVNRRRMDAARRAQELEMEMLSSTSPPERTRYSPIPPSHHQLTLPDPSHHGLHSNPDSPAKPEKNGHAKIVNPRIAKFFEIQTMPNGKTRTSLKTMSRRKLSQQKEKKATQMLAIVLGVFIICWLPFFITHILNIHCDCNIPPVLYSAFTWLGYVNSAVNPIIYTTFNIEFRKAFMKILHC
Summary of the method: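 [3H]spiperone displacement from rat striatal membranes (D2). Five test-drug concentrations over three decades, in triplicate, two full curves; IC50 from log concentration-effect curves, reported as logarithmic mean of at least two determinations.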

Mus musculus [5] = organism: Mus musculus; assay: Compound was evaluated for the inhibition of isolation-induced aggression at a threshold of, 90 seconds; format: functional
Summary of the method: (§1)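 Isolated male NMRI mice (3 weeks) trained to attack a nonaggressive intruder of the same strain; only mice with attack latency <25 s included. Pretested just before dosing and 2 h after sc test substance; observation maximum 180 s; at least eight mice per dose.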

Mus musculus [6] = organism: Mus musculus; assay: Compound was evaluated for the inhibition of isolation-induced aggression at a threshold of 180 seconds; format: functional; summary of the method: as §1
Rattus norvegicus [7] = assay: Compound was evaluated for the inhibition of pergolide-induced reactions after 2 hr (administered subcutaneously); format: functional; conditions: sc
Summary of the method: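 Male Wistar rats with unilateral 6-OHDA lesions; test drug sc 2 h before pergolide (0.05 µmol/kg sc) to induce contralateral circling. Effect of each dose expressed as percent of mean of control sessions 1 week before and 1 week after, per rat; at least four rats per dose; ED50 by log-probit analysis.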

Rattus norvegicus [8] = assay: Compound was evaluated for the inhibition of quipazine-induced head twitches after 24 h (administered subcutaneously); 0.0042-0.061; conditions: sc
Rattus norvegicus [9] = assay: Compound was evaluated for the inhibition of quipazine-induced head twitches after 2 h (administered subcutaneously); 0.11-0.29; format: functional; conditions: sc
Rattus norvegicus [10] = assay: Compound was evaluated for the inhibition of quipazine-induced head twitches after 24 hr (administered perorally); 0.014-0.074; format: functional; conditions: po
Rattus norvegicus [11] = assay: Compound was evaluated for the inhibition of quipazine-induced head twitches after 24 hr (administered subcutaneously); 0.010-0.12; format: functional; conditions: sc
Rattus norvegicus [12] = assay: Compound was evaluated for the inhibition of quipazine-induced head twitches after 2 hr (administered subcutaneously); 0.018-0.096; format: functional; conditions: sc
Rattus norvegicus [13] = assay: Compound was evaluated for the inhibition of quipazine-induced head twitches after 24 h (administered perorally); 0.056-0.22; format: functional; conditions: po
Mus musculus [14] = organism: Mus musculus; assay: Compound was evaluated for the inhibition of isolation-induced aggression at a threshold of,90 seconds; format: functional; summary of the method: as §1
Rattus norvegicus [15] = assay: Compound was evaluated for the inhibition of quipazine-induced head twitches after 2 hr (administered subcutaneously); 0.010-0.24; format: functional; conditions: sc
Rattus norvegicus [16] = assay: Compound was evaluated for the inhibition of quipazine-induced head twitches after 24 hr (administered perorally); 0.010-0.048; format: functional; conditions: po
Rattus norvegicus [17] = assay: Compound was evaluated for the inhibition of quipazine-induced head twitches after 24 hr (administered subcutaneously); 0.0027-0.031; format: functional; conditions: sc

| SMILES | IC50 [3] [nM] | IC50 [4] [nM] | IC50 (D(2) dopamine receptor) [nM] | further results |
| --- | --- | --- | --- | --- |
| CC(C)c1ccc2c(C3CCN(CCN4CCN(C(C)C)C4=O)CC3)cn(-c3ccc(F)cc3)c2c1 | 16 | 730 | – | ED50 (Rattus norvegicus [1]): > 4.3 µmol/kg; ED50 (Rattus norvegicus [2]): > 0.54 µmol/kg |
| CC(C)c1ccc2c(C3CCN(CCN4CCNC4=O)CC3)cn(-c3ccc(F)cc3)c2c1 | 18 | 250 | 2600 | – |
| Cc1ccc2c(C3CCN(CCN4CCNC4=O)CC3)cn(-c3ccc(F)cc3)c2c1 | 0.82 | 24 | – | – |
| Cc1ccc2c(C3CCN(CCN4CCN(C(C)C)C4=O)CC3)cn(-c3ccc(Cl)cc3)c2c1 | 6 | 450 | – | – |
| CC(C)N1CCN(CCN2CCC(c3cn(-c4ccc(F)cc4)c4cc(C(F)(F)F)ccc34)CC2)C1=O | 2.9 | 91 | – | – |
| CC(C)NC(=O)N(C)CCN1CCC(c2cn(-c3ccc(F)cc3)c3cc(Cl)ccc23)CC1 | 2.2 | 26 | 74 | ED50 (Mus musculus [5]): > 21 µmol/kg; ED50 (Mus musculus [6]): > 21 µmol/kg; ED50 (Rattus norvegicus [7]): > 21 µmol/kg; ED50 (Rattus norvegicus [8]): 0.016 µmol/kg; ED50 (Rattus norvegicus [9]): 0.18 µmol/kg; ED50 (Rattus norvegicus [10]): 0.032 µmol/kg |
| Cc1ccc2c(C3CCN(CCN4CCN(C(C)C)C4=O)CC3)cn(-c3ccc(F)cc3)c2c1 | 1.6 | 85 | – | ED50 (Mus musculus [6]): 7.3 µmol/kg; ED50 (Rattus norvegicus [7]): > 18 µmol/kg; ED50 (Rattus norvegicus [11]): 0.036 µmol/kg; ED50 (Rattus norvegicus [12]): 0.042 µmol/kg; ED50 (Rattus norvegicus [13]): 0.11 µmol/kg; ED50 (Mus musculus [14]): 13 µmol/kg |
| CNC(=O)N(C)CCN1CCC(c2cn(-c3ccc(F)cc3)c3cc(Cl)ccc23)CC1 | 1.6 | 16 | 82 | ED50 (Mus musculus [5]): > 23 µmol/kg; ED50 (Rattus norvegicus [15]): 0.049 µmol/kg; ED50 (Mus musculus [6]): > 23 µmol/kg; ED50 (Rattus norvegicus [7]): > 23 µmol/kg; ED50 (Rattus norvegicus [16]): 0.022 µmol/kg; ED50 (Rattus norvegicus [17]): 0.0092 µmol/kg |
| Cc1ccc2c(C3CCN(CCNC(=O)NC(C)C)CC3)cn(-c3ccc(F)cc3)c2c1 | 1.8 | 76 | – | – |
| Cc1ccc2c(C3CCN(CCN4CCN(C(C)C)C4=O)CC3)c[nH]c2c1 | 60 | 27 | 590 | ED50 (Rattus norvegicus [2]): > 0.84 µmol/kg |
| CC(C)N1CCN(CCN2CCC(c3cn(-c4ccccc4F)c4cc(Cl)ccc34)CC2)C1=O | 3.7 | 120 | – | – |
| CC(C)N1CCN(CCN2CCC(c3cn(-c4ccccc4)c4cc(Cl)ccc34)CC2)C1=O | 4.5 | 39 | 290 | – |

— ChEMBL document CHEMBL1125563, “Selective, centrally acting serotonin 5-HT2 antagonists. 1. 2- and 6-substituted 1-phenyl-3-(4-piperidinyl)-1H-indoles” (J Med Chem, 1992)
